Results from ChEMBL document CHEMBL1139014, “Stereochemical sensitivity of the human UDP-glucuronosyltransferases 2B7 and 2B17” (J Med Chem, 2006).

These compounds were tested against T1, UDP-glucuronosyltransferase 2B7 (Homo sapiens, UniProt P16662) (assay: Competitive inhibition of UGT2B7-catalyzed scopoletin glucuronidation). Conditions: not given.
T1 sequence (P16662 whole entry): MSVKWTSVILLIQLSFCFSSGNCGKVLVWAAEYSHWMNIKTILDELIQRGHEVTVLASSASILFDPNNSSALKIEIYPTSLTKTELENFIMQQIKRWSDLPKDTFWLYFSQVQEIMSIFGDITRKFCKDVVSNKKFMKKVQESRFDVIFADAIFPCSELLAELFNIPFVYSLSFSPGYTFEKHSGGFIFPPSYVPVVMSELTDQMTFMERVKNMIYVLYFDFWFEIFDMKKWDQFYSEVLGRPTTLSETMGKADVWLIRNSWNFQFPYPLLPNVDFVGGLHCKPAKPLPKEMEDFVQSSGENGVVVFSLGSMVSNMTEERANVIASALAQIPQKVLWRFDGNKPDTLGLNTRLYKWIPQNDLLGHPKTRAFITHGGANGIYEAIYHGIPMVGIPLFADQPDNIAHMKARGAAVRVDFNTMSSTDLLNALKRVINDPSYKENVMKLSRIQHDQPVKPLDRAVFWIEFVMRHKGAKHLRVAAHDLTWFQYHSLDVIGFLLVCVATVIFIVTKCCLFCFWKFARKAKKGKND
Type: functional
Procedure, shortened: (§1)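 Recombinant human UGT2B7 from baculovirus-infected insect cells, 0.1 µg/µL, in 5.0 mM phosphate (pH 7.4), 10 mM MgCl2 and 5.0 mM saccharic acid-1,4-lactone. Racemates were tested at three concentrations bracketing Kic estimated by Cheng-Prusoff. Scopoletin was 100–2000 µM. After 5 min preincubation at 37 °C, 5.0 mM UDPGlcA was added and the reaction ran 15 min. Glucuronide was read by HPLC fluorescence (ex 335/em 455 nm). Mechanism came from simultaneous nonlinear regression.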

| Compound | Ki |
| --- | --- |
| Cc1cc(C)c2c(c1)C(O)CCC2 (racemic) | 101 µM |
| Cc1ccc2c(c1)C(O)CCO2 (racemic) | 113 µM |
| Cc1ccc2c(c1)C(O)CC2 (racemic) | 301 µM |

The compounds below were run against T1, UDP-glucuronosyltransferase 2B7 (assay: (§2) Inhibition of UGT2B7). Conditions: not given.

| Compound | IC50 |
| --- | --- |
| O[C@@H]1CCOc2ccccc21 | 507 µM |
| Cc1cccc2c1CC[C@@H]2O | 179 µM |
| O[C@H]1CCOc2ccccc21 (racemic) | 518 µM |
| O[C@@H]1CCCc2ccccc21 | 337 µM |
| Cc1cccc2c1CC[C@H]2O (racemic) | 317 µM |
| Cc1ccc2c(c1)[C@@H](O)CCO2 (racemic) | 182 µM |
| COc1ccc2c(c1)[C@@H](O)CCC2 | 351 µM |
| Cc1ccc2c(c1)[C@H](O)CCO2 | 225 µM |
| COc1cccc2c1CCC[C@H]2O (racemic) | 366 µM |
| C[C@H](O)c1c2ccccc2cc2ccccc12 (racemic) | 532 µM |
| O=[N+]([O-])c1ccc2c(c1)[C@@H](O)CCC2 | 651 µM |
| Cc1ccc2c(c1)[C@@H](O)CC2 | 540 µM |
| COc1ccc2c(c1)[C@H](O)CCC2 (racemic) | 284 µM |
| C[C@@H](O)c1cccc2ccccc12 | 130 µM |
| O[C@H]1CCc2ccccc21 | 513 µM |
| O[C@@H]1CCc2ccccc21 | 275 µM |
| C[C@H](O)c1cccc2ccccc12 (racemic) | 214 µM |
| Cc1ccc2c(c1)[C@H](O)CC2 (racemic) | 394 µM |
| Cc1cc(C)c2c(c1)[C@H](O)CCC2 (racemic) | 158 µM |
| C[C@@H](O)c1c2ccccc2cc2ccccc12 | 344 µM |
| O[C@H]1CCCc2ccccc21 | 489 µM |
| COc1cccc2c1CCC[C@@H]2O | 301 µM |
| Cc1cc(C)c2c(c1)[C@@H](O)CCC2 | 166 µM |
| O=[N+]([O-])c1ccc2c(c1)[C@H](O)CCC2 (racemic) | 599 µM |

The compounds below were run against T2, UGT2B7 (Homo sapiens, UniProt P16662) (assay: as §2). Conditions: human; read-out: Imax.
T2 sequence (P16662 whole entry): T1 sequence (P16662 whole entry)

| Compound | Emax |
| --- | --- |
| O[C@@H]1CCOc2ccccc21 | 65.8% |
| Cc1cccc2c1CC[C@@H]2O | 86.4% |
| O[C@H]1CCOc2ccccc21 (racemic) | 68.7% |
| O[C@@H]1CCCc2ccccc21 | 73.6% |
| Cc1cccc2c1CC[C@H]2O (racemic) | 76% |
| Cc1ccc2c(c1)[C@@H](O)CCO2 (racemic) | 85% |
| COc1ccc2c(c1)[C@@H](O)CCC2 | 77.2% |
| Cc1ccc2c(c1)[C@H](O)CCO2 | 83.5% |
| COc1cccc2c1CCC[C@H]2O (racemic) | 76.5% |
| C[C@H](O)c1c2ccccc2cc2ccccc12 (racemic) | 17.7% |
| O=[N+]([O-])c1ccc2c(c1)[C@@H](O)CCC2 | 62.5% |
| Cc1ccc2c(c1)[C@@H](O)CC2 | 64.4% |
| COc1ccc2c(c1)[C@H](O)CCC2 (racemic) | 80.4% |
| C[C@@H](O)c1cccc2ccccc12 | 41.9% |
| O[C@H]1CCc2ccccc21 | 67.3% |
| O[C@@H]1CCc2ccccc21 | 77.1% |
| C[C@H](O)c1cccc2ccccc12 (racemic) | 31.8% |
| Cc1ccc2c(c1)[C@H](O)CC2 (racemic) | 71.2% |
| Cc1cc(C)c2c(c1)[C@H](O)CCC2 (racemic) | 85.7% |
| C[C@@H](O)c1c2ccccc2cc2ccccc12 | 19.8% |
| O[C@H]1CCCc2ccccc21 | 67.8% |
| COc1cccc2c1CCC[C@@H]2O | 80.2% |
| Cc1cc(C)c2c(c1)[C@@H](O)CCC2 | 83.5% |
| O=[N+]([O-])c1ccc2c(c1)[C@H](O)CCC2 (racemic) | 61.9% |

These compounds were tested against T3, UDP-glucuronosyltransferase 2B17 (Homo sapiens, UniProt O75795) (assay: Competitive inhibition of UGT2B17-catalyzed scopoletin glucuronidation). Conditions: not given.
T3 sequence (O75795 whole entry): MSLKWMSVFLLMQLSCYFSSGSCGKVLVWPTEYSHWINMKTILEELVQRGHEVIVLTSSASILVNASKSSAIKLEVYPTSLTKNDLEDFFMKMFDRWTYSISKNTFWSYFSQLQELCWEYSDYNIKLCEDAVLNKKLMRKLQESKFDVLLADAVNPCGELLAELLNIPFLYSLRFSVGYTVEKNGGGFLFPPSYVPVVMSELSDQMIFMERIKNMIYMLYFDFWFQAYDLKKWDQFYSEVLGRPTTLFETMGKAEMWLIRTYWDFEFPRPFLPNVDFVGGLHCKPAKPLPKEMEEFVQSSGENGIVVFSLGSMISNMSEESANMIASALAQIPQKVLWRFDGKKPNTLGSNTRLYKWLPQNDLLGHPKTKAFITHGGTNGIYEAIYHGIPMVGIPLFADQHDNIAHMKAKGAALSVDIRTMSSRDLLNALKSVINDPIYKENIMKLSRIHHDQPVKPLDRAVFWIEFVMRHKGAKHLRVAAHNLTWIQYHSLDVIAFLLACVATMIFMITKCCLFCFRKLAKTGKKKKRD
Type: functional
Procedure, shortened: (§3)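 His-tagged human UGT2B17 expressed in insect cells, 0.1 µg/µL, in 5.0 mM phosphate (pH 7.4) with 10 mM MgCl2 and 5.0 mM saccharic acid-1,4-lactone. Initial velocities were taken at scopoletin 100, 250, 500, 1000 and 2000 µM, with racemic inhibitors at three levels bracketing Kic estimated by Cheng-Prusoff. UDPGlcA (5.0 mM final) started the reaction after 5 min preincubation at 37 °C; run 15 min. Scopoletin glucuronide was measured by HPLC fluorescence. Inhibition mechanism was fitted by simultaneous nonlinear regression.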

| Compound | Ki |
| --- | --- |
| Cc1cc(C)c2c(c1)C(O)CCC2 (racemic) | 57.8 µM |
| Cc1ccc2c(c1)C(O)CCO2 (racemic) | 201 µM |
| Cc1ccc2c(c1)C(O)CC2 (racemic) | 427 µM |

These compounds were tested against T3, UDP-glucuronosyltransferase 2B17 (assay: (§4) Inhibition of UGT2B17). Conditions: not given.
Procedure, shortened: (§5)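 IC50 against UGT2B17-catalyzed glucuronidation of scopoletin, using His-tagged enzyme from insect cells at 0.1 µg/µL. Scopoletin was 300 µM (its Km) with inhibitor at 10–1000 µM. For poorly soluble aliphatic alcohols, inhibitor was 5–100 µM and scopoletin 50 µM. Buffer was 5.0 mM phosphate pH 7.4 with MgCl2 and saccharic lactone. UDPGlcA 5.0 mM; 15 min at 37 °C. Scopoletin glucuronide was read by HPLC fluorescence and fitted to the two-parameter Hill equation.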

| Compound | IC50 |
| --- | --- |
| C[C@H](O)c1ccc2ccccc2c1 (racemic) | 657 µM |
| O[C@@H]1CCOc2ccccc21 | 448 µM |
| Cc1cccc2c1CC[C@@H]2O | 608 µM |
| O[C@H]1CCOc2ccccc21 (racemic) | 319 µM |
| O[C@@H]1CCCc2ccccc21 | 242 µM |
| Cc1cccc2c1CC[C@H]2O (racemic) | 682 µM |
| Cc1ccc2c(c1)[C@@H](O)CCO2 (racemic) | 325 µM |
| COc1ccc2c(c1)[C@@H](O)CCC2 | 216 µM |
| Cc1ccc2c(c1)[C@H](O)CCO2 | 365 µM |
| C[C@@H](O)c1ccc2ccccc2c1 | 578 µM |
| COc1cccc2c1CCC[C@H]2O (racemic) | 112 µM |
| C[C@H](O)c1c2ccccc2cc2ccccc12 (racemic) | 606 µM |
| O=[N+]([O-])c1ccc2c(c1)[C@@H](O)CCC2 | 305 µM |
| Cc1ccc2c(c1)[C@@H](O)CC2 | 728 µM |
| COc1ccc2c(c1)[C@H](O)CCC2 (racemic) | 162 µM |
| C[C@@H](O)c1cccc2ccccc12 | 389 µM |
| O[C@H]1CCc2ccccc21 | 545 µM |
| O[C@@H]1CCc2ccccc21 | 517 µM |
| C[C@H](O)c1cccc2ccccc12 (racemic) | 537 µM |
| Cc1ccc2c(c1)[C@H](O)CC2 (racemic) | 489 µM |
| Cc1cc(C)c2c(c1)[C@H](O)CCC2 (racemic) | 144 µM |
| C[C@@H](O)c1c2ccccc2cc2ccccc12 | 703 µM |
| O[C@H]1CCCc2ccccc21 | 374 µM |
| COc1cccc2c1CCC[C@@H]2O | 132 µM |
| Cc1cc(C)c2c(c1)[C@@H](O)CCC2 | 98 µM |
| O=[N+]([O-])c1ccc2c(c1)[C@H](O)CCC2 (racemic) | 217 µM |

The compounds below were run against T4, UGT2B17 (Homo sapiens, UniProt O75795) (assay: as §4). Conditions: human; read-out: Imax.
T4 sequence (O75795 whole entry): T3 sequence (O75795 whole entry)
Procedure, shortened: as §5

| Compound | Emax |
| --- | --- |
| C[C@H](O)c1ccc2ccccc2c1 (racemic) | 9.12% |
| O[C@@H]1CCOc2ccccc21 | 69.3% |
| Cc1cccc2c1CC[C@@H]2O | 61.7% |
| O[C@H]1CCOc2ccccc21 (racemic) | 74.8% |
| O[C@@H]1CCCc2ccccc21 | 78.8% |
| Cc1cccc2c1CC[C@H]2O (racemic) | 60.1% |
| Cc1ccc2c(c1)[C@@H](O)CCO2 (racemic) | 75.3% |
| COc1ccc2c(c1)[C@@H](O)CCC2 | 80.4% |
| Cc1ccc2c(c1)[C@H](O)CCO2 | 72.6% |
| C[C@@H](O)c1ccc2ccccc2c1 | 16.7% |
| COc1cccc2c1CCC[C@H]2O (racemic) | 88.9% |
| C[C@H](O)c1c2ccccc2cc2ccccc12 (racemic) | 11.1% |
| O=[N+]([O-])c1ccc2c(c1)[C@@H](O)CCC2 | 77.4% |
| Cc1ccc2c(c1)[C@@H](O)CC2 | 58.3% |
| COc1ccc2c(c1)[C@H](O)CCC2 (racemic) | 84.7% |
| C[C@@H](O)c1cccc2ccccc12 | 18.9% |
| O[C@H]1CCc2ccccc21 | 63.4% |
| O[C@@H]1CCc2ccccc21 | 65.3% |
| C[C@H](O)c1cccc2ccccc12 (racemic) | 14.3% |
| Cc1ccc2c(c1)[C@H](O)CC2 (racemic) | 69.6% |
| Cc1cc(C)c2c(c1)[C@H](O)CCC2 (racemic) | 87.8% |
| C[C@@H](O)c1c2ccccc2cc2ccccc12 | 13.1% |
| O[C@H]1CCCc2ccccc21 | 76.1% |
| COc1cccc2c1CCC[C@@H]2O | 89.1% |
| Cc1cc(C)c2c(c1)[C@@H](O)CCC2 | 90.5% |
| O=[N+]([O-])c1ccc2c(c1)[C@H](O)CCC2 (racemic) | 83.5% |

These compounds were tested against T3, UDP-glucuronosyltransferase 2B17 (assay: Non competitive inhibition of UGT2B17-catalyzed scopoletin glucuronidation). Conditions: not given.
Type: functional
Procedure, shortened: as §3

| Compound | Ki |
| --- | --- |
| Cc1cc(C)c2c(c1)C(O)CCC2 (racemic) | 190 µM |
| Cc1ccc2c(c1)C(O)CCO2 (racemic) | 608 µM |
| Cc1ccc2c(c1)C(O)CC2 (racemic) | 1440 µM |

What follows are compounds tested against T1, UDP-glucuronosyltransferase 2B7 (assay: Non competitive inhibition of UGT2B7-catalyzed scopoletin glucuronidation). Conditions: not given.
Type: functional
Procedure, shortened: as §1

| Compound | Ki |
| --- | --- |
| Cc1cc(C)c2c(c1)C(O)CCC2 (racemic) | 192 µM |
| Cc1ccc2c(c1)C(O)CCO2 (racemic) | 258 µM |
| Cc1ccc2c(c1)C(O)CC2 (racemic) | 624 µM |
